Screens as filed in PubChem.
TAAR1 ag – agonists of human TAAR1 | CHO RD-HGA16 TAAR1, Fluo-8 calcium fluorescence; vehicle wells 0%, saturating PEA agonist 100% | activation, % at 3 µM | actives 0.99% (n = 360,000) | AID 624467;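 active means activation above the mean activation of all test compounds in the run plus 3 SD, cut at about 38% in these data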
Target sequence (Q96RJ0 whole entry, looked up): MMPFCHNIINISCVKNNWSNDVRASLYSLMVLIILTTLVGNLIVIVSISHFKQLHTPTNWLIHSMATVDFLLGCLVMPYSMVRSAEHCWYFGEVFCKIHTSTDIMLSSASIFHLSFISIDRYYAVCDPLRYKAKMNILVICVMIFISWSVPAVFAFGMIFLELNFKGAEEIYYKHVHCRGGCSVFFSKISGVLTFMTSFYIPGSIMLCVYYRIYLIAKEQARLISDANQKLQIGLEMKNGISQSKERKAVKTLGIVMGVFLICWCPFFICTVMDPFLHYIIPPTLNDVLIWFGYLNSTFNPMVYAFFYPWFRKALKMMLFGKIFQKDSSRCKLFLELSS
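Assay system – CHO-derived RD-HGA16 cells with stable Gα16 and human TAAR1 · Compound dosing – one-point dosing at 3 µM (nominal) · Incubation – 17-24 h seeding, 75 min 37 °C dye, 30 min RT · Measured by – kinetic Fluo-8 calcium fluorescence · Control set – DMSO vehicle as 0%, PEA at EC100 as 100% · Repeats – single well for each compound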
TAAR1 antagonist – antagonists of human TAAR1 | Q96RJ0 | CHO RD-HGA16 TAAR1, Fluo-8 calcium fluorescence, antagonist | inhibition, % at 3 µM | actives 1.5% (n = 360,000) | AID 624466;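 active means inhibition above a per-plate cutoff, the mean inhibition of test compounds on that plate plus 3 SD, cut at about 49% in these data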;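 further: 0% = DMSO plus EC80 beta-PEA response and 100% = DMSO alone without agonist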
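System: CHO RD-HGA16 cells bearing hTAAR1. Reagent: EC80 β-phenethylamine stimulus. Schedule: seeding 17-24 h prior, 75-min 37 °C, 30-min RT dye loading. Signal: Fluo-8 intracellular calcium dye fluorescence, real-time kinetic reads. Read-out: % inhibition from peak post-agonist over basal fluorescence ratio. Benchmarks: vehicle wells and EC80 agonist wells. Replicates: n of 1.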
OX1R antag-1 – human HCRTR1 antagonism; CHO/OX1R cells, Fluo-8 calcium fluorescence, orexin A; O43613; AID 434989; inhibition, % at 5 µM; actives 0.43% (n = 330,000);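 active means inhibition above its plate's threshold, mean inhibition of all tested compounds on the plate plus 3 SD, cut at about 37% in these data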;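 further: 0% = orexin A challenge wells and 100% = SB-334867-A antagonist wells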
OX1R antag-2 – OX1R (human) antagonism. O43613. OX1R-expressing cells, FRET antagonist read-out. inhibition, % at 6.6 µM. actives 1.8% (n = 330,000); in the data active means inhibition mostly above about 38%, no sharp cut-off; inactive means mostly below about 40%;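 further: 0% = agonist challenge alone and 100% = reference antagonist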
CHO parental Ca – signal in parental CHO cells, OX1R antagonist counter-screen; inhibition, % at 5.6 µM; parental CHO-K1, ATP-induced calcium, Fluo-8 fluorescence; actives 0.63% (n = 330,000); AID 463079;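 active means inhibition above that plate's mean sample inhibition plus 3 SD, cut at about 26% in these data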;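 further: 0% = ATP-challenged DMSO wells and 100% = DMSO wells without ATP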
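Material: parental CHO cells / Compound: single nominal dose of 5.6 µM per compound / Signal: Fluo-8 fluorescence / Replicates: singlicate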
GPR7 antag – antagonists of human GPR7 (neuropeptides B/W receptor 1); P48145; GPR7-expressing cells, fluorescence antagonist assay; inhibition, % at 4.4 µM; actives 1.1% (n = 290,000); in the data active means inhibition above about 16%, passing the limit was not always enough;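 further: cells stimulated with the agonist NPW; 0% = agonist with vehicle and 100% = vehicle without agonist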
Target sequence (P48145 whole entry, looked up): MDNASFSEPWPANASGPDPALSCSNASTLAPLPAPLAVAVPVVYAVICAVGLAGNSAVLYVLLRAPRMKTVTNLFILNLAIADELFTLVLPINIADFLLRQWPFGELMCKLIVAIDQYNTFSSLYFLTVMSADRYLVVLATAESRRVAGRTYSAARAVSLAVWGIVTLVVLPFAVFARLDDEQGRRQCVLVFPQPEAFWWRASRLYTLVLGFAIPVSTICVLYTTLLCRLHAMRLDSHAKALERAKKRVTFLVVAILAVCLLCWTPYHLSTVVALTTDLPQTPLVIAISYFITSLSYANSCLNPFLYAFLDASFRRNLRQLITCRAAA
Active calls of the source: *; . = not tested or not shown. Shown are actives, neighbours in structure and some others; about 4.5% of the full set was active somewhere.

SMILES	TAAR1 ag	TAAR1 antagonist	OX1R antag-1	OX1R antag-2	CHO parental Ca	GPR7 antag
O=S(=O)(NC1=NCCCCC1)c1ccc(F)cc1	2.5	-13.4	-13.9	5.7	0.2	-13.2
O=C(CCN1C(=O)/C(=C\c2cccs2)SC1=S)Nc1ccccn1	44.3*	21.5	-14.7	26.4	-21.0	-7.6
Cc1cc(SCC(=O)Nc2cccc(S(=O)(=O)NC3=NCCCCC3)c2)nc2ccccc12	10.9	49.0*	-20.8	47.2	-0.3	1.6
COc1ccc(-c2cc(NC=O)c3ncc(-c4ccc(C(C)=O)cc4)n3c2)cn1	9.3	52.7*	.	.	.	.
Nc1ncnc2c1ncn2[C@@H]1O[C@H](CNC(=O)[C@@H](N)Cc2ccc(C(=O)c3ccccc3)cc2)[C@@H](O)[C@H]1O	1.2	-6.1	.	.	.	.
COC(=O)Nc1sc2c(c1C(=O)NCc1ccco1)CCC2	8.0	-3.4	-28.0	5.0	-25.4	-2.0
O=C(Nc1ccccc1)Nc1ccc(S(=O)(=O)N2CCCCC2)cc1	50.1*	18.8	34.2	43.1	38.0*	-12.0
CCSc1cc(C)nc2c(-c3ccccc3)cnn12	-0.6	-37.4	-4.3	59.5*	-19.0	-12.1
CC(C)c1onc(C(=O)NC2CCCCC2)c1[N+](=O)[O-]	0.3	14.0	-8.5	7.7	-14.4	18.5*
CC1CCCC(C)N1C(=O)CN1C(=O)C(C)(C)Oc2ccc(C(=O)NC3CCCC3)cc21 (stereo unspecified)	9.7	-11.8	-14.3	5.0	-10.7	14.7
S=C(NCCc1ccccc1)N1CCc2ccccc2C1	1.5	-4.7	-23.2	16.6	-13.8	12.1
CCCCCCCCN1C(=O)[C@@H](CC(=O)N2CCCCC2)C[C@@]2(C(=O)OC)C1=C[C@H](C1CCCC1)O[C@@H]2C	-2.8	-32.5	.	.	.	.
O=C1C(NS(=O)(=O)c2ccc(Br)cc2)=C(N2CCCCC2)C(=O)c2ccccc21	-4.0	-23.4	-34.5	53.0*	-28.8	-18.9
CCN1CC2=C(OC(N)=C(C#N)C2c2cccs2)/C(=C/c2cccs2)C1 (stereo unspecified)	17.6	34.4	-19.6	15.4	-29.9	-9.1
CSCCC(c1nnnn1C1CCCCC1)N1CCN(C/C=C/c2ccccc2)CC1 (stereo unspecified)	0.6	-31.3	.	.	.	.
CN1CCCCC(NC(=O)c2cccc(C(F)(F)F)c2)C1=O (stereo unspecified)	0.0	7.4	.	.	.	.
Cc1ccc(C(=O)Sc2cccccc2=O)cc1	12.3	45.5	53.0*	7.8	53.8*	24.1
COc1ccc([C@H]2CC(=O)C=C(c3cccc(Br)c3)C2)cc1	5.7	27.2	-20.3	-4.9	-24.6	.
CCCCCCCCN1C(=O)[C@H](CC(=O)N2CCN(C(=O)OCC)CC2)C[C@@]2(C(=O)OC)CCCCC=C12	-2.1	-7.2	.	.	.	.
CCOC(=O)c1c(C)oc2c1c(C(c1cccnc1)N1CCOCC1)c(O)c1ccccc12 (stereo unspecified)	2.9	-9.2	7.5	72.7*	2.9	-2.1
Cc1nnc(N/N=C/c2cc([N+](=O)[O-])c(N3CCC(C)CC3)cc2N2CCC(C)CC2)n1N	14.2	-38.6	-32.5	145.8*	-33.6	7.2
CNC(=O)/C(=C\c1ccc([N+](=O)[O-])cc1)NC(C)=O	3.0	2.4	-4.9	73.1*	-5.8	-0.4
COc1ccccc1N1CCN(C(=O)CCCN2C(=O)c3cccc4cccc(c34)C2=O)CC1	16.3	50.1*	-38.1	18.8	-21.1	-18.1
CCc1nc(C)cn1S(=O)(=O)c1cc(C)c(OC)c(C)c1C	5.3	38.6	1.7	23.5	31.4*	4.0
Cc1cc(C)c(N=C2CCCN2Cc2ccccc2)c(C#N)c1	12.1	2.1	8.0	29.4	40.1*	5.5
SMILES	TAAR1 ag	TAAR1 antagonist	OX1R antag-1	OX1R antag-2	CHO parental Ca	GPR7 antag
CSc1ccc(/C=N/N(C)S(=O)(=O)c2ccc(C)cc2)cc1	-1.6	1.6	7.0	15.0	63.0*	-20.1
CCN(CC(=O)Nc1ccc(NC(C)=O)cc1)C(=O)c1c(C)nn(-c2ccc(F)cc2)c1Cl	15.1	53.6*	-17.1	0.7	-20.7	.
CC(C)(C)c1ccc(-n2nc(C#N)c(Cl)cc2=O)cc1	12.8	97.2*	.	.	.	84.5*
COCCN(CC(=O)Nc1cccc(C)c1C)C(=O)c1cc(-c2cccs2)nn1-c1ccccc1	18.1	50.6*	-13.8	25.4	-12.1	.
CCOc1ccc(N2CC(NS(=O)(=O)c3cccs3)CC2=O)cc1 (stereo unspecified)	5.9	-38.2	-6.6	-1.7	15.8	.
N#Cc1c(Nc2ccccc2)sc(C(=O)c2ccc(F)cc2)c1N	0.4	0.7	-17.5	19.0	-0.8	-8.8
Cc1cc(C)c2sc(N(CCCN(C)C)C(=O)c3ccc(S(=O)(=O)N4CCc5ccccc5C4)cc3)nc2c1	.	.	-3.3	-0.5	-14.5	.
CCC(NC(=S)NC1CCCCC1)c1ccccc1 (stereo unspecified)	0.9	-19.9	.	.	.	-13.8
O=C(Nc1ccc([N+](=O)[O-])cc1)N1CCc2ccccc2C1	8.0	-11.8	-8.0	13.6	0.1	3.5
Cc1nn(C)c(C(=O)Nc2ccc3c(c2)OCO3)c1[N+](=O)[O-]	-0.4	-3.8	.	.	.	-2.4
CC1CCCC(C)N1c1nnc(NC(=O)c2cc(-c3ccc(Br)cc3)on2)s1 (stereo unspecified)	2.4	-24.6	-22.0	6.4	-2.2	-8.2
O=C(Nc1cccs1)Nc1ccccc1Br	11.2	1.7	-2.8	8.5	3.2	-13.2
Cc1occc1C(=O)NN1C(=O)C2C3CCC(O3)C2C1=O (stereo unspecified)	-0.5	17.0	-2.4	11.2	2.2	6.8
O=C(N/N=C/c1ccc(OCc2ccccc2)cc1)c1cccs1	29.7	7.7	8.0	60.3*	-18.9	16.5
NC(Cc1ccc(F)cc1)c1csc(Nc2ccc(C(=O)c3ccccc3)cc2)n1 (stereo unspecified)	51.7*	53.0*	.	.	.	.
O=C(CN1C(=O)C2CC=CCC2C1=O)Nc1nc(-c2ccc(F)cc2)cs1 (stereo unspecified)	28.2	51.1*	0.2	11.3	-12.1	.
Cc1cccc(N(C)C(=O)CCS(=O)(=O)c2cccc3nonc23)c1	7.2	-7.8	-16.0	51.9*	-16.4	-10.6
NS(=O)(=O)c1ccc(OCCCN2CCC(C(O)(c3ccccc3)c3ccccc3)CC2)cc1	5.6	-4.1	.	.	.	.
CC(=O)c1c(C)[nH]c(C(=O)CSc2ccc(F)cc2)c1C	5.6	13.9	13.6	17.8	33.1*	-9.7
Cc1ccccc1OCCC(=O)OCC(=O)c1c(N)n(CC(C)C)c(=O)n(C)c1=O	9.4	29.4	27.0	41.3	45.6*	4.6
Cc1c(NS(=O)(=O)c2cccs2)cccc1-c1nc2cccnc2s1	2.0	-7.1	5.7	34.0	-14.4	-2.0
Cn1c(=O)cc(SCC(=O)NCCC2=CCCCC2)c2ccc(Cl)cc21	0.7	-23.8	-17.4	18.9	-1.9	-0.3
